For orientation: Ki means the dissociation constant of the complex between target and ligand, obtained from inhibition or displacement. In general, IC50 refers to the concentration that inhibits the measured activity by half.

The source of these data is ChEMBL document CHEMBL1177717, “Mercaptophosphonate compounds as broad-spectrum inhibitors of the metallo-beta-lactamases” (J Med Chem, 2010).

The nature of test [1]: Inhibition of VIM4 in presence of Zn+ chelator. The gist of the method:
(§1)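 Purified VIM-4 (0.2–0.8 nM) in 10 mM HEPES pH 7.2 with 20 μg/mL BSA, run without added Zn2+ (Zn2+ below 0.4 μM) or with 50 μM ZnCl2 final. Enzyme was preincubated with 100 μM inhibitor for 30 min at 37 C. Nitrocefin hydrolysis followed at 482 nm. Ki determined; SD below 10%.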

Test [2] is described as follows: Inhibition of VIM4 in absence of Zn+ chelator. Summed up: as §1
Test [3] concerns the target T1, Beta-lactamase L1 (Stenotrophomonas maltophilia, UniProt P52700). Briefly: Inhibition of Stenotrophomonas maltophilia beta lactamase L1 in presence of Zn+ chelator. Summed up:
(§2)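 Purified L1 (0.2–0.8 nM) in 20 mM HEPES pH 7.0 with 20 μg/mL BSA, run without added Zn2+ (Zn2+ below 0.4 μM) or with 50 μM ZnCl2 final. Enzyme was preincubated with 100 μM inhibitor for 30 min at 37 C. Imipenem hydrolysis followed at 300 nm. Ki determined; SD below 10%.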

Test [4] deals with T1, Beta-lactamase L1. In words: Inhibition of Stenotrophomonas maltophilia beta lactamase L1 in absence of Zn+ chelator. The gist of the method:
as §2

In test [5] the target is Metallo-beta-lactamase type 2 (Aeromonas hydrophila, UniProt P26918). In words: Inhibition of Aeromonas hydrophila cphA. The gist of the method:
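Purified CphA (0.2–0.8 nM) in 15 mM cacodylate pH 6.5 with 20 μg/mL BSA and no added Zn2+ (Zn2+ below 0.4 μM). Enzyme was preincubated with 100 μM inhibitor for 30 min at 37 C. Imipenem was then added and its hydrolysis followed by absorbance at 300 nm. Competitive Ki determined; SD below 10%.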

Test [6] can be described thus: Inhibition of Escherichia coli alkaline phosphatase.
Test [7] addresses Intestinal-type alkaline phosphatase (Bos taurus, UniProt P19111). In words: Inhibition of bovine intestinal alkaline phosphatase.

Chain of Metallo-beta-lactamase type 2 (P26918 whole entry): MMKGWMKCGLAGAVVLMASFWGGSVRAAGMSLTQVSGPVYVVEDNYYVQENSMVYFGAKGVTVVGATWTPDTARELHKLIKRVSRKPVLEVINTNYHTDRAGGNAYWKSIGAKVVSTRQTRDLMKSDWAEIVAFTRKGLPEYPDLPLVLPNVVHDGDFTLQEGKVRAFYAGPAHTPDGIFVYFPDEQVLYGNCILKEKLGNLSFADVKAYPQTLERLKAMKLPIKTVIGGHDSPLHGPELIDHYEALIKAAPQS
T1 sequence (P52700 whole entry): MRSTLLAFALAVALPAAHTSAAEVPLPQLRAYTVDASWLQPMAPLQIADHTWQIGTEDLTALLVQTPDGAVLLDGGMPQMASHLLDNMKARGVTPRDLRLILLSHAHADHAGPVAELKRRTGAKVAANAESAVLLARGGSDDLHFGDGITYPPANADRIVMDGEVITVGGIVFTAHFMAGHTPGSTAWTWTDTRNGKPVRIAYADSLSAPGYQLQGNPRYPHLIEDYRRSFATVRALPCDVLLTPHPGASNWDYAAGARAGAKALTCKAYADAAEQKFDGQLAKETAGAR
Chain of Intestinal-type alkaline phosphatase (P19111 whole entry): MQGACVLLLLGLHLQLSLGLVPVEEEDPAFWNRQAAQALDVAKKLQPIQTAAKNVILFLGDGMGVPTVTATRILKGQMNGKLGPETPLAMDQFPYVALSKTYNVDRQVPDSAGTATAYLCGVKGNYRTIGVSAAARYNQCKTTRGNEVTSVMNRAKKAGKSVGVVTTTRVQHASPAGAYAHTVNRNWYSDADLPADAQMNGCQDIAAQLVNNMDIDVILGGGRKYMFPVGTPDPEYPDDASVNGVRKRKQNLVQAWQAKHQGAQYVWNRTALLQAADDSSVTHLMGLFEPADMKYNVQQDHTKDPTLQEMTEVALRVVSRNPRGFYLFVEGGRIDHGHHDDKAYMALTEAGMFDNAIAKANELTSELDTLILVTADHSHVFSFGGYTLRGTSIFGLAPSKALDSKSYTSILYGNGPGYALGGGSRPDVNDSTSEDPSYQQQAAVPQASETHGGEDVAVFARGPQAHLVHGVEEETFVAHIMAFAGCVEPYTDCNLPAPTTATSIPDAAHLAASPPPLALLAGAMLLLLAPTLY

In the case of `O=P(O)(O)C(S)c1ccccc1` (configuration not stated), the Ki in test [1] was 3 µM; in test [2] it was 2.5 µM; in test [3], 32 µM; in test [4] it was more than 100 µM; in test [5], 11 µM.

With `O=P(O)(O)c1cc(F)ccc1S`, the Ki was 13 µM in test [1]; 2.5 µM in test [2]; 4 µM in test [3]; 40 µM in test [4]; more than 40 µM in test [5].

As for `CC(C)OP(=O)(OC(C)C)c1ccccc1S`, the Ki in test [1], in test [2], in test [3], in test [4] and in test [5] was more than 250 µM each time.

In the case of `CCC(S)P(=O)(O)O` (configuration not stated), the Ki in test [1] is 6 µM; in test [2] it was 11 µM; in test [3] it was more than 40 µM; in test [4], more than 80 µM; in test [5] it was 15 µM.

On to `O=P(O)(O)C(S)c1ccc(F)cc1` (configuration not stated), for which the Ki in test [1] was 11 µM; in test [2] it was 16 µM; in test [3], 18 µM; in test [4], more than 20 µM; in test [5] it was 1 µM.

Turning to `O=P(O)(O)c1ccccc1S`, the Ki in test [1] amounted to 4 µM; in test [2] it was 2 µM; in test [3], 12 µM; in test [4], 9 µM; in test [5] it was 7 µM; in test [7] it was 0.21 µM. In addition, in test [6], the IC50 is less than 10 µM.

For the compound `CC(C)OP(=O)(OC(C)C)c1ccccc1CS`, the Ki in test [1] is 12 µM; in test [2], 3 µM; in test [3], 14 µM; in test [4], 3 µM; in test [5], 2 µM.

Turning to `O=P(O)(O)c1ccccc1CS`, the Ki in test [1] is more than 400 µM; in test [2] it was 1 µM; in test [3], more than 50 µM; in test [4] it was 2 µM; in test [5], 0.5 µM.

As for `CCC(S)P(=O)(OC(C)C)OC(C)C` (configuration not stated), the Ki was more than 20 µM in test [1]; more than 20 µM in test [2]; more than 40 µM in test [3]; more than 40 µM in test [4]; 2 µM in test [5].

Take `O=P(O)(O)C(S)c1ccc(Cl)cc1Cl` (configuration not stated): the Ki in test [1] was 4 µM; in test [2] it was 1 µM; in test [3], 0.4 µM; in test [4], 0.4 µM; in test [5], 5 µM.

Take `COc1ccccc1C(S)P(=O)(O)O` (configuration not stated): the Ki in test [1] came to 4 µM; in test [2], 2 µM; in test [3] it was 4 µM; in test [4], 9 µM; in test [5] it was 15 µM.

Regarding `O=P(O)(O)C(S)c1ccc(Br)cc1` (configuration not stated), the Ki in test [1] worked out at 13.5 µM; in test [2], 5.5 µM; in test [3] it was 1.7 µM; in test [4] it was 8.4 µM; in test [5], 13 µM.

Turning to `O=P(O)(O)C(S)c1ccc(Cl)cc1` (configuration not stated), the Ki in test [1] was 10 µM; in test [2], 6.7 µM; in test [3] it was 0.7 µM; in test [4] it was 3.8 µM; in test [5], 24 µM.

For `CC(C)OP(=O)(OC(C)C)C(S)c1ccccc1` (configuration not stated) [DIISOPROPYL MERCAPTO(PHENYL)METHYLPHOSPHONATE], the Ki in test [1] was 8 µM; in test [2], 3 µM; in test [3], 16 µM; in test [4], 20 µM; in test [5] it was 0.25 µM.
